In ChEMBL document CHEMBL3997769, “Discovery and preclinical evaluation of 7-benzyl-N-(substituted)-pyrrolo[3,2-d]pyrimidin-4-amines as single agents with microtubule targeting effects along with triple-acting angiokinase inhibition as antitumor agents” (Bioorg Med Chem, 2017):
Calls of active or inactive are those of the source. No cut-off for these calls is given here.

Key:
4T1 [1] = assay: Antitumor activity against luciferase/GFP-tagged mouse 4T1 cells implanted in Balb/CJ mouse assessed as reduction in primary tumor growth at 1 mg/kg, ip administered once in a week; assay type: functional, organism-based
Mus musculus = assay: Toxicity in Balb/cJ mouse implanted with luciferase/GFP-tagged mouse 4T1 cells assessed as body weight gain at 1 mg/kg, ip administered once weekly measured at day 40 post dose; assay type: organism-based; settings: in vivo
4T1 [2] = assay: Antitumor activity against luciferase/GFP-tagged mouse 4T1 cells implanted in Balb/cJ mouse assessed as reduction in lung metastasis at 1 mg/kg, ip administered once weekly by fluorescence microscopic method; assay type: functional, organism-based
Procedure, shortened: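 Orthotopic 4T1-Luc2-GFP allograft in the mammary fat pad of female BALB/cJ mice; IP treatment in 5% Pharmasolve/5% Solutol HS in saline began one week after implantation. At study end, lungs were excised from mice euthanized under isoflurane and imaged with a GFP-filter fluorescence dissecting microscope; GFP-positive metastases per lung counted. n = 9-10.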

[3] = Toxicity in Balb/cJ mouse assessed as body weight loss administered once weekly measured every 2 days during compound dosing; settings: in vivo
Procedure, shortened: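 Female BALB/cJ mice, 8 weeks old, carrying orthotopic 4T1-Luc2-GFP allografts (7,500 cells in mammary fat pad #4). IP dosing at 1 mg/kg once weekly began one week after implantation, in 5% Pharmasolve/5% Solutol HS in normal saline. Body weight was reported as percent change at day 40 from starting weight, vs untreated controls, n = 9–10, by one-way ANOVA.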

HeLa = assay: Growth inhibition of human HeLa cells measured after 96 hrs by sulforhodamine B assay; assay type: functional, cell-based
Procedure, shortened: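 Exposed 96 h to varying compound concentrations in 0.5% DMSO. Cell protein measured by sulforhodamine B; IC50 = concentration halving the increase in cell protein versus untreated cultures.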

## COc1cccc2c1C(=O)c1c(O)c3c(c(O)c1C2=O)C[C@@](O)(C(=O)CO)C[C@@H]3O[C@H]1C[C@H](N)[C@H](O)[C@H](C)O1 [DOXORUBICIN]
4T1 [1]
  Activity: inactive
Mus musculus
  Activity: Toxic
4T1 [2]
  Activity: Active
[3]
  MTD at 48 h: 1 mg/kg

## COc1ccc2c(c1)CCCN2c1nc(C)nc2c(Cc3ccccc3)cn(C)c12
HeLa
  IC50: 60 nM
